From ChEMBL document CHEMBL1641397, “Camphoratins A-J, potent cytotoxic and anti-inflammatory triterpenoids from the fruiting body of Taiwanofungus camphoratus” (J Nat Prod, 2010)

Columns and labels:
BV-2 [1] = experiment: Antiinflammatory activity in mouse BV2 cells assessed as inhibition of NOX-dependent ROS production up to 50 uM; format: functional, cell-based
[2] = Antiinflammatory activity in human PMNC cells assessed as inhibition of fMLP-induced NOX-dependent ROS production up to 50 uM; format: functional, cell-based
BV-2 [3] = experiment: Antiinflammatory activity in mouse BV2 cells assessed as inhibition of LPS-induced iNOS-dependent nitrite production after 24 hrs by Griess method; format: functional, cell-based
[4] = Cytotoxicity against human KBVIN cells after 3 days by sulforhodamine B assay; format: functional, cell-based
Summary of the method: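 KB and vincristine-selected KB-VIN grown in RPMI-1640 with 25 mM HEPES and 10% FBS at 37 °C. KB-VIN challenged with 0.5 μg/mL vincristine every two weeks, drug withdrawn at least one day before use. Seeded at 5000 cells/well, compounds at 20 down to 0.16 μM for 3 days. TCA fixation, SRB stain, absorbance at 562 nm. EC50 interpolated, average of at least two independent determinations.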

KB [5] = experiment: Cytotoxicity against human KB cells after 3 days by sulforhodamine B assay; format: functional, cell-based
KB [6] = experiment: Cytotoxicity against human KB cells at 20 uM after 3 days by sulforhodamine B assay; format: functional, cell-based
Summary of the method: (§1)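 KB or KB-VIN cells (KB-VIN held under intermittent 0.5 μg/mL vincristine, withdrawn at least one day before use). Seeded at 5000 cells/well and exposed to compound at 20 μM for 3 days. Cells fixed with TCA, stained with SRB, absorbance read at 562 nm. Value is % inhibition of growth versus untreated cells.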

[7] = Cytotoxicity against human KBVIN cells at 20 uM after 3 days by sulforhodamine B assay; format: functional; conditions: 72 h; summary of the method: as §1
[8] = Homo sapiens, PMNC, read-out: IC50
[9] = Mus musculus, BV-2, 24 h, read-out: IC50
[10] = Homo sapiens, KBVIN, 72 h, read-out: EC50
[11] = Homo sapiens, KB, 72 h, read-out: EC50
[12] = Mus musculus, BV-2, read-out: IC50

Compound	IC50 (BV-2 [1]; bv-2)	IC50 [2, 8] [µM]	IC50 (BV-2 [3]; [9]) [µM]	EC50 ([4]; kbvin)	EC50 [4, 10] [µM]	EC50 (KB [5]; [11]) [µM]	also measured
CC(C)[C@@H](C)/C=C/[C@@H](C)[C@H]1CC[C@H]2C3=CC=C4C[C@@H](O)CC[C@]4(C)[C@H]3CC[C@]12C [ERGOSTEROL]	Not Active	27.9	30.6				
C=C(CC[C@@H](C)[C@H]1CC[C@H]2C3=C(C(=O)C[C@]12C)[C@@]1(C)CC[C@@H](O)[C@@H](C)[C@@H]1C[C@@H]3O)C(C)C(=O)O (stereo not given in full) [CAMPHORATIN B]	Not Active	32.1	15.7	Not Active			
C=C(CC[C@@H](C)[C@H]1CC[C@H]2C3=C(C(=O)C[C@]12C)[C@@]1(C)CCC(=O)[C@@H](C)[C@@H]1C[C@@H]3O)C(C)C(=O)O (stereo not given in full) [CAMPHORATIN D]	Not Active	22.6	4.2	Not Active			EC50 (KB [5]; kb): Not Active
C=C(CC[C@@H](C)[C@H]1CC[C@H]2C3=C(C(=O)C[C@]12C)[C@@]1(C)CC[C@@H](O)[C@](C)(O)[C@@H]1CC3=O)C(C)C(=O)O (stereo not given in full) [CAMPHORATIN C]					2.3	0.3	
C=C(CC[C@@H](C)[C@H]1CC[C@H]2C3=C(C(=O)C[C@]12C)[C@@]1(C)CCC(=O)[C@@H](C)[C@@H]1CC3=O)C(C)C(=O)OC (stereo not given in full) [ZHANKUIC ACID A METHYL ESTER]	Not Active	8.4	0.6		> 20	> 20	inhibition at 20 µM (KB [6]; Homo sapiens, KB, 72 h): 21%; inhibition at 20 µM [7]: 25%
C=C(CC[C@@H](C)[C@H]1CC[C@H]2C3=C(C(=O)C[C@]12C)[C@@]1(C)CCC(=O)[C@@H](C)[C@@H]1C[C@H]3O)C(C)C(=O)O (stereo not given in full) [CAMPHORATIN G]					17.5	15	
C[C@H](/C=C/[C@H](C)[C@H](C)CO)[C@H]1CC[C@H]2C3=CC[C@H]4CC(=O)CC[C@]4(C)[C@H]3CC[C@]12C [CAMPHORATIN I]	Not Active	17.5	12.7	Not Active			EC50 (KB [5]; kb): Not Active
COc1cc([C@@H]2c3cc4c(cc3[C@@H](O[C@@H]3O[C@@H]5CO[C@@H](C)O[C@H]5[C@H](O)[C@H]3O)[C@H]3COC(=O)[C@H]23)OCO4)cc(OC)c1O [ETOPOSIDE]					> 36	4.5	
CC(C)[C@@H](C)/C=C/[C@@H](C)[C@H]1CC[C@@H]2[C@]1(C)CC[C@H]1[C@]23C=C[C@]2(C[C@@H](O)CC[C@]12C)OO3 [ERGOSTEROL PEROXIDE]	Not Active	20.3	6.3				
C=C(CC[C@@H](C)[C@H]1CC[C@H]2C3=C(C(=O)C[C@]12C)[C@@]1(C)CC[C@@H](O)[C@@H](C)[C@@H]1CC3=O)C(C)C(=O)O (stereo not given in full) [ZHANKUIC ACID B]	Not Active		9.6		8.5	7.3	IC50 ([2]; pmnc): Not Active
C=C(CC[C@@H](C)[C@H]1CC[C@H]2C3=C(C[C@H](O)[C@]12C)[C@@]1(C)CC[C@@H](O)[C@@H](C)[C@@H]1CC3=O)C(C)C(=O)OC (stereo not given in full) [METHYL ANTCINATE H]		18.1	2.5	Not Active			IC50 (BV-2 [1]; [12]): 16 µM; EC50 (KB [5]; kb): Not Active
C=C(CC[C@@H](C)[C@H]1CC[C@H]2C3=C(C(=O)[C@H](O)[C@]12C)[C@@]1(C)CC[C@@H](O)[C@@H](C)[C@@H]1CC3=O)C(C)C(=O)O (stereo not given in full) [ZHANKUIC ACID C]			16.2		6.4	15.5	IC50 (BV-2 [1]; [12]): 40.3 µM; IC50 ([2]; pmnc): Not Active
c1ccc2c(c1)[I+]c1ccccc1-2 [DIPHENYLENEIODONIUM]							IC50 (BV-2 [1]; [12]): 0.4 µM
C=C(CC[C@@H](C)[C@H]1CC[C@@H]2C3=C(C(=O)C[C@@]21C)[C@@]1(C)CCC(=O)[C@@H](C)[C@@H]1CC3)C(C)C(=O)OC (stereo not given in full) [CAMPHORATIN J]	Not Active	15.8	1.6	Not Active			EC50 (KB [5]; kb): Not Active
C=C(CC[C@@H](C)[C@H]1CC[C@H]2C3=C(C(=O)C[C@]12C)[C@@]1(C)CCC(=O)[C@@H](C)[C@@H]1C[C@@H]3O)C(C)C(=O)OC (stereo not given in full) [CAMPHORATIN F]	Not Active	11.2	2.5		2.9	2	
C=C(CC[C@@H](C)[C@H]1CC[C@H]2C3=C(C(=O)C[C@]12C)[C@@]1(C)CCC(=O)[C@@H](C)[C@@H]1CC3)C(C)C [CAMPHORATIN H]				Not Active			EC50 (KB [5]; kb): Not Active
C=C(CC[C@@H](C)[C@H]1CC[C@H]2C3=C(C(=O)C[C@]12C)[C@@]1(C)CCC(=O)[C@@H](C)[C@@H]1CC3)C(C)C(=O)O (stereo not given in full) [ANTCIN A]		29.2	4.1		10	4.9	IC50 (BV-2 [1]; [12]): 45.9 µM
C=C(CC[C@@H](C)[C@H]1CC[C@H]2C3=C(C(=O)[C@H](O)[C@]12C)[C@@]1(C)CC[C@@H](O)[C@@H](C)[C@@H]1C[C@@H]3O)C(C)C(=O)O (stereo not given in full) [CAMPHORATIN A]				Not Active			EC50 (KB [6]; kb): Not Active
C=C(CC[C@@H](C)[C@H]1CC[C@H]2C3=C(C(=O)C[C@]12C)[C@@]1(C)CC[C@@H](O)[C@@H](C)[C@@H]1CC3=O)C(C)C(=O)OC (stereo not given in full) [CAMPHORATIN E]					2.7	0.45	
C=C(CC[C@@H](C)[C@H]1CC[C@H]2C3=C(C(=O)C[C@]12C)[C@@]1(C)CC[C@@H](O)[C@](C)(O)[C@@H]1C[C@@H]3O)C(C)C(=O)O (stereo not given in full) [ANTCIN K]	Not Active	47.2		Not Active			EC50 (KB [5]; kb): Not Active; IC50 (BV-2 [3]; bv-2): Not Active
C=C(CC[C@@H](C)[C@H]1CC[C@H]2C3=C(C(=O)C[C@]12C)[C@@]1(C)CCC(=O)[C@@H](C)[C@@H]1CC3=O)C(C)C(=O)O (stereo not given in full) [ZHANKUIC ACID A]	Not Active	22.1	3.6		6.2	3	
